# Calls of active or inactive are those of the source. The calls are words filed in the database; no cut-off is given here.
# Molecular target: Tumor necrosis factor ligand superfamily member 11/11A (Mus musculus) (UniProt O35235+O35305)
# Assay: Inhibition of RANKL-RANK protein-protein interaction in C57/BL6 mouse bone marrow macrophage assessed as suppression of M-CSF/mRANKL-induced osteoclastogenesis by measuring reduction in TRAP activity at 5 uM measured after 3 days by colorimetric assay relative to control
# Method in brief: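 BMMs were incubated with the test compound at 5 μM, together with RANKL (50 ng/mL) and M-CSF (20 ng/mL), for 3 days. Osteoclastogenesis was then read out as tartrate-resistant acid phosphatase (TRAP) activity.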
# Chain of Tumor necrosis factor ligand superfamily member 11/11A (Mus musculus) (O35235 139-316 limits assumed): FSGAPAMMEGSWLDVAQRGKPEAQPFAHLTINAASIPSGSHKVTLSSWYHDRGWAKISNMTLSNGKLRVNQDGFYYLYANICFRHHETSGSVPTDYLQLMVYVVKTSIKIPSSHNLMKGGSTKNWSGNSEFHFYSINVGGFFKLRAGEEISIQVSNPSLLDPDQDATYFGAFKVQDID
# Chain of Tumor necrosis factor ligand superfamily member 11/11A (Mus musculus) (O35305 31-625 partner limits assumed): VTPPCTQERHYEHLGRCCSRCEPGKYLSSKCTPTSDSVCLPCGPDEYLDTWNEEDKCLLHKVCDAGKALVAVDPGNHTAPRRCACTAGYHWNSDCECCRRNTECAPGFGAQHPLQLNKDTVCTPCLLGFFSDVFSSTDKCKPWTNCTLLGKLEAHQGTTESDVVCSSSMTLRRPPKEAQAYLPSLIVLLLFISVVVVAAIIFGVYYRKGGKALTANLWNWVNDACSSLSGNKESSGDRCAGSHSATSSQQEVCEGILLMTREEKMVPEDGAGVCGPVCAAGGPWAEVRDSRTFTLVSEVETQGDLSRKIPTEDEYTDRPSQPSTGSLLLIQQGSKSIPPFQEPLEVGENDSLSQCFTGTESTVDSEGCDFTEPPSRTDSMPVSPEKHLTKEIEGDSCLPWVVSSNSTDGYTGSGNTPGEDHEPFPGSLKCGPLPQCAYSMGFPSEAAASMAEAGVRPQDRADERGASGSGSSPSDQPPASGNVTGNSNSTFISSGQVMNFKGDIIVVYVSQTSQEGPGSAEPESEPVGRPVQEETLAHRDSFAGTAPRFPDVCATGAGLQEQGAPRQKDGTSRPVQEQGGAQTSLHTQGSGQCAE
row,Compound,inhibition
1,Cc1cccc(C)c1NCC(Cc1c[nH]c2ccccc12)NC(=O)CCc1ccccc1 (stereo not drawn),23.1%
2,Cc1ccccc1NC(=O)C(Cc1c[nH]c2ccccc12)NC(=O)CCc1ccccc1 (stereo not drawn),74.2%
3,CN(C)c1ccc(NC(=O)C(Cc2c[nH]c3ccccc23)NC(=O)CCc2ccccc2)cc1 (racemic),70.6%
4,COc1ccc(CCC(=O)NC(Cc2c[nH]c3ccccc23)C(=O)Nc2c(C)cccc2C)cc1 (racemic),16.9%
5,COc1ccc(NC(=O)C(Cc2c[nH]c3ccccc23)NC(=O)CCc2ccccc2)cc1 (racemic),59%
6,COc1ccc2[nH]cc(CC(NC(=O)CCc3ccccc3)C(=O)Nc3c(C)cccc3C)c2c1 (racemic),84.4%
7,COc1cccc(CCC(=O)NC(Cc2c[nH]c3ccccc23)C(=O)Nc2c(C)cccc2C)c1 (racemic),41.7%
8,CS(=O)(=O)c1ccc(NC(=O)C(Cc2c[nH]c3ccccc23)NC(=O)CCc2ccccc2)cc1 (racemic),69.9%
9,Cc1ccc(NC(=O)C(Cc2c[nH]c3ccccc23)NC(=O)CCc2ccccc2)cc1 (racemic),69.9%
10,Cc1cccc(C)c1NC(=O)C(Cc1c[nH]c2ccc(F)cc12)NC(=O)CCc1ccccc1 (racemic),83.9%
11,Cc1cccc(C)c1NC(=O)C(Cc1c[nH]c2ccccc12)NC(=O)CCC1CC1 (racemic),57.4%
12,Cc1cccc(C)c1NC(=O)C(Cc1c[nH]c2ccccc12)NC(=O)CCC1CCCC1 (racemic),14%
13,Cc1cccc(C)c1NC(=O)C(Cc1c[nH]c2ccccc12)NC(=O)CCC1CCCCC1 (racemic),35.4%
14,Cc1cccc(C)c1NC(=O)C(Cc1c[nH]c2ccccc12)NC(=O)CCCCc1ccccc1 (racemic),82%
15,Cc1cccc(C)c1NC(=O)C(Cc1c[nH]c2ccccc12)NC(=O)CCCc1ccccc1 (racemic),79.3%
16,Cc1cccc(C)c1NC(=O)C(Cc1c[nH]c2ccccc12)NC(=O)CCc1ccc(F)cc1 (racemic),33.6%
17,Cc1cccc(C)c1NC(=O)C(Cc1c[nH]c2ccccc12)NC(=O)CCc1cccc(Cl)c1 (racemic),69.5%

row,Compound,inhibition
1,Cc1cccc(C)c1NC(=O)C(Cc1c[nH]c2ccccc12)NC(=O)CCc1cccc(F)c1 (racemic),56.8%
2,Cc1cccc(C)c1NC(=O)C(Cc1c[nH]c2ccccc12)NC(=O)CCc1cccnc1 (racemic),66.5%
3,Cc1cccc(C)c1NC(=O)C(Cc1c[nH]c2ccccc12)NC(=O)CCc1cccs1 (racemic),65.4%
4,Cc1cccc(C)c1NC(=O)C(Cc1c[nH]c2ccccc12)NC(=O)CCc1ccncc1 (racemic),41.4%
5,Cc1cccc(C)c1NC(=O)C(Cc1c[nH]c2ccccc12)NC(=O)CCc1ccsc1 (racemic),52.2%
6,Cc1cccc(C)c1NC(=O)C(Cc1c[nH]c2ccccc12)NC(=O)CCc1nccs1 (racemic),86.3%
7,Cc1cccc(C)c1NC(=O)C(Cc1c[nH]c2ccccc12)NC(=O)Cc1ccccc1 (racemic),52.1%
8,Cc1cccc(C)c1NC(=O)C(Cc1c[nH]c2ccccc12)NCCCCCc1ccccc1 (racemic),87.2%
9,Cc1cccc(C)c1NC(=O)C(Cc1c[nH]c2ccccc12)NCCCCc1ccccc1 (racemic),83.3%
10,Cc1cccc(C)c1NC(=O)C(Cc1c[nH]c2ccccc12)NCCc1ccccc1 (racemic),76.5%
11,O=C(CCc1ccccc1)NC(Cc1c[nH]c2ccccc12)C(=O)Nc1ccc(C(F)(F)F)cc1 (racemic),72%
12,O=C(CCc1ccccc1)NC(Cc1c[nH]c2ccccc12)C(=O)Nc1ccc(F)cc1 (racemic),70.3%
13,O=C(CCc1ccccc1)NC(Cc1c[nH]c2ccccc12)C(=O)Nc1ccc(N2CCOCC2)cc1 (racemic),64.8%
14,O=C(CCc1ccccc1)NC(Cc1c[nH]c2ccccc12)C(=O)Nc1ccccc1 (racemic),55.3%
15,O=C(CCc1ccccc1)NC(Cc1c[nH]c2ccccc12)C(=O)Nc1ccccc1F (racemic),74%
16,"Cc1cccc(C)c1NC(=O)C(Cc1c[nH]c2ccccc12)NC(=O)CCc1ccccc1 (single isomer, unassigned; (+))",Active

# — ChEMBL document CHEMBL4396880, “Development of Small-Molecules Targeting Receptor Activator of Nuclear Factor-κB Ligand (RANKL)-Receptor Activator of Nuclear Factor-κB (RANK) Protein-Protein Interaction by Structure-Based Virtual Screening and Hit Optimization” (J Med Chem, 2019)
